Assay results: ChEMBL document CHEMBL4699451, “Discovery of BIIB068: A Selective, Potent, Reversible Bruton's Tyrosine Kinase Inhibitor as an Orally Efficacious Agent for Autoimmune Diseases” (J Med Chem, 2020); call rule not given here

Assays:
[1] = In vivo inhibition of BTK-dependent B cell activation in TI-2 antigen/ NP-Ficoll-induced DBA1 mouse immunized model assessed as reduction in anti-NP IgM antibody titer administered orally twice daily for 10 days measured post last dose by ELISA; type: functional, organism-based; settings: DBA1, po, 240 h, dose mg/kg 1-50, time 10 day
[2] = Protein binding in human plasma assessed as unbound fraction at 2 uM by rapid equilibrium dialysis method; type: ADME, cell-free
Summary of the method: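 Unbound fraction in human plasma determined by rapid equilibrium dialysis at 2 µM compound.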

[3] = Oral bioavailability in rat at 5 mg/kg; type: ADME, organism-based; settings: in vivo
Summary of the method: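 Oral dosing in rats; vehicle 0.1% CMC/0.2% Tween-80.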

[4] = Clearance in rat at 1 mg/kg, iv; type: ADME, organism-based; settings: in vivo
[5] = Clearance in rat at 1 mg/kg, iv relative to hepatic blood flow; type: ADME, organism-based; settings: in vivo
[6] = Cmax in dog at 5 mg/kg, po; type: ADME, organism-based, Canis lupus familiaris; set-up: route oral, dose 5 mg/kg; settings: in vivo
[7] = Oral bioavailability in dog at 5 mg/kg; type: ADME, organism-based, Canis lupus familiaris; settings: in vivo
[8] = Half life in dog at 1 mg/kg, iv; type: ADME, organism-based, Canis lupus familiaris; settings: in vivo
[9] = Oral bioavailability in cynomolgus monkey at 5 mg/kg; type: ADME, organism-based, Macaca fascicularis; settings: in vivo
[10] = Volume of distribution at steady state in cynomolgus monkey at 1 mg/kg, iv; type: ADME, organism-based, Macaca fascicularis; settings: in vivo, read-out: Vdss
Summary of the method: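 Intravenous dosing at 1 mg/kg; vehicle 70:30 PEG-400:H2O solution.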

[11] = Clearance in cynomolgus monkey at 1 mg/kg, iv relative to hepatic blood flow; type: ADME, organism-based, Macaca fascicularis; settings: in vivo
Cytochrome P450 1A2 [12] = target: T1, Cytochrome P450 1A2 (Homo sapiens, UniProt P05177); experiment: Inhibition of CYP1A2 in human liver microsomes using phenacetin as substrate measured after 15 mins in presence of NADPH by LC-MS/MS analysis; type: ADME
T1 sequence (P05177 whole entry): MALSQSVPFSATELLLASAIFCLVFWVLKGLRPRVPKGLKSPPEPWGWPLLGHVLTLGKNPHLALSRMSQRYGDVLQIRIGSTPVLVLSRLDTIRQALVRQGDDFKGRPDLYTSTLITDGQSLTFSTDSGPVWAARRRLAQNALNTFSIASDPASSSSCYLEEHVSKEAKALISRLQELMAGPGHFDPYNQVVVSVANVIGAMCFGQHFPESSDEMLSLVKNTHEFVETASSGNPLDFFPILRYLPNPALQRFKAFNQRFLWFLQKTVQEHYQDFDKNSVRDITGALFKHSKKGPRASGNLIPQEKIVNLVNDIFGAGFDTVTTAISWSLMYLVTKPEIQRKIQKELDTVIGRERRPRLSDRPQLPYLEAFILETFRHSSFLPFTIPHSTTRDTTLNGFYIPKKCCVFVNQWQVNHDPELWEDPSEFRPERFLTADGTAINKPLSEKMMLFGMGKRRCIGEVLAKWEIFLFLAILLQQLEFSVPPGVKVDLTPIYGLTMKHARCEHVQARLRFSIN

Cytochrome P450 2C9 = Cytochrome P450 2C9 (Homo sapiens, UniProt P11712); experiment: Inhibition of CYP2C9 in human liver microsomes using tolbutamide as substrate measured after 15 mins in presence of NADPH by LC-MS/MS analysis; type: ADME
Chain of Cytochrome P450 2C9 (P11712 whole entry): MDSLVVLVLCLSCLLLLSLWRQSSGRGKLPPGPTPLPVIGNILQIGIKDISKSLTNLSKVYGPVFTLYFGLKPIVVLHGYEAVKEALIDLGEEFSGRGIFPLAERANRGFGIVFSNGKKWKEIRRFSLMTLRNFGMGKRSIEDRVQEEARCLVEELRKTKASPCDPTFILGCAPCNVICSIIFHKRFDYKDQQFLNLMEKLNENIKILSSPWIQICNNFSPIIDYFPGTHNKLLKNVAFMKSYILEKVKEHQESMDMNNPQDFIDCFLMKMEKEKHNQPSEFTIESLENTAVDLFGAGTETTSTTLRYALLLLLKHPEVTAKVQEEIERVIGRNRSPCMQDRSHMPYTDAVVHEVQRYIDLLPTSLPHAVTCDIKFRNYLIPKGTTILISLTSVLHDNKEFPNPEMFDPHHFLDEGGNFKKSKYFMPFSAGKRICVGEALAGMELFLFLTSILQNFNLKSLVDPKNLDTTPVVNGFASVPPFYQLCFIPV

Cytochrome P450 2C19 = Cytochrome P450 2C19 (Homo sapiens, UniProt P33261); experiment: Inhibition of CYP2C19 in human liver microsomes using S-mephenytoin as substrate measured after 30 mins in presence of NADPH by LC-MS/MS analysis; type: ADME
Chain of Cytochrome P450 2C19 (P33261 whole entry): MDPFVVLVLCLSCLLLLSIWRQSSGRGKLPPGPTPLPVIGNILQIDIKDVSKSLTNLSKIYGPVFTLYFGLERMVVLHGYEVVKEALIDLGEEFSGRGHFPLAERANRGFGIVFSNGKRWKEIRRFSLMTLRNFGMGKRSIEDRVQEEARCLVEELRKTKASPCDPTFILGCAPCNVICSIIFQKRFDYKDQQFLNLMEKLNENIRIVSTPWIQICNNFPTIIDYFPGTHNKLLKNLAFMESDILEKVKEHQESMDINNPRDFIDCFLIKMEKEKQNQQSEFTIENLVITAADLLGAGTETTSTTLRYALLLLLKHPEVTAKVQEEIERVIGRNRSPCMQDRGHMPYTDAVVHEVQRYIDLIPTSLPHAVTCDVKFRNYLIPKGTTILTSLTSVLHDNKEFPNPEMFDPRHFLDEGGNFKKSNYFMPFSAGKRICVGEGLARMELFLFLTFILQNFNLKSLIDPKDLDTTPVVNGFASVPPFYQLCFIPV

Cytochrome P450 3A4 [13] = target: T2, Cytochrome P450 3A4 (Homo sapiens, UniProt P08684); experiment: Time-dependent inhibition of CYP3A4 in human liver microsomes using testosterone in presence of NADPH by LC-MS/MS analysis; type: ADME
T2 sequence (P08684 whole entry): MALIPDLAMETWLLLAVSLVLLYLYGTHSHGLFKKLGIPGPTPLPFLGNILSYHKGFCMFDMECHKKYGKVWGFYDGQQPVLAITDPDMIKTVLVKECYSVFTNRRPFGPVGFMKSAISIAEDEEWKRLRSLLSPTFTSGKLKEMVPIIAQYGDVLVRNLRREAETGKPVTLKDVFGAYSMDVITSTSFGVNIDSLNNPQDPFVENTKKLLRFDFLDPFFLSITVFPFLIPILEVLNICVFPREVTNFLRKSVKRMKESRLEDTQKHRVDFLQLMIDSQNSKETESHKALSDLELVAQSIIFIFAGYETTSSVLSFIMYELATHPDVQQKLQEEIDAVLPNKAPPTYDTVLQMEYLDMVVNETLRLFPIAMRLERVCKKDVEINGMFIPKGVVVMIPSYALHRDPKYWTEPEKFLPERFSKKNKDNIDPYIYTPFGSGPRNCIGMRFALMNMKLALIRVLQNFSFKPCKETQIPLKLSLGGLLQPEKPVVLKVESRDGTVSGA

[14] = target: Voltage-gated inwardly rectifying potassium channel KCNH2 (Homo sapiens, UniProt Q12809); experiment: Inhibition of human ERG by automated patch-clamp assay
Chain of Voltage-gated inwardly rectifying potassium channel KCNH2 (Q12809 whole entry): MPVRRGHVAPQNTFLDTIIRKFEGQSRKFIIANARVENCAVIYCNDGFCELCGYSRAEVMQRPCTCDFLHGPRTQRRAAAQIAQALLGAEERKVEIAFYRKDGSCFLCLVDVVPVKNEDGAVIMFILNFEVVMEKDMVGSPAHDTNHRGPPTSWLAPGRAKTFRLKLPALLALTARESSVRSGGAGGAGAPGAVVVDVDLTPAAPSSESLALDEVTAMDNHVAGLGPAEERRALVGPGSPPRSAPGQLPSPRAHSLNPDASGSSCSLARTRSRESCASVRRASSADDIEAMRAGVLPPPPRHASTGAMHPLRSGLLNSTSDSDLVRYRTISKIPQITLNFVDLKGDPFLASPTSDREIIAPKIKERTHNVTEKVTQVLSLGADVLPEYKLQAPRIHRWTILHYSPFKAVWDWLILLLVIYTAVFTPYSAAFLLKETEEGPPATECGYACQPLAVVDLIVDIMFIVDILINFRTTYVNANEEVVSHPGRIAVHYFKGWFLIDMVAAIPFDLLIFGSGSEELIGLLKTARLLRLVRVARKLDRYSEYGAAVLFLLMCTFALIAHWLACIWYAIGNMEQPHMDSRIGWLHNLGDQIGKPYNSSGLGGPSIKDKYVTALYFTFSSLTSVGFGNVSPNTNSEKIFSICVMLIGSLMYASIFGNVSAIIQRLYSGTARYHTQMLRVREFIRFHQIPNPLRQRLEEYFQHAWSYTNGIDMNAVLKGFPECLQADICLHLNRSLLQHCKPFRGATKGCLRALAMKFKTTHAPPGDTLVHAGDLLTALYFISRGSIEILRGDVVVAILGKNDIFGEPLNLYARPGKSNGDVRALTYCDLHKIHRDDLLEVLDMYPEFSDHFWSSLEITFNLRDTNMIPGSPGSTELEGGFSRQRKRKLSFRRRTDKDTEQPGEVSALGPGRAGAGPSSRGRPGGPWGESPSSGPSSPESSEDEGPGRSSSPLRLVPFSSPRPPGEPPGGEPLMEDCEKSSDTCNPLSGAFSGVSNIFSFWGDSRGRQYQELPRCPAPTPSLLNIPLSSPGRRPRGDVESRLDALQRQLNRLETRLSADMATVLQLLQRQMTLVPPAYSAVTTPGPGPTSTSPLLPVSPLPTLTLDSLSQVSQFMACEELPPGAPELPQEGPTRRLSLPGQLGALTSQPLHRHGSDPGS

[15] = Aqueous solubility of compound in simulated gastric fluid at pH 2 by HPLC method; type: physicochemical
Cytochrome P450 1A2 [16] = target: T1, Cytochrome P450 1A2; experiment: Induction of CYP1A2 in human hepatocytes up to 50 uM; type: ADME, cell-based, Hepatocyte
Summary of the method: (§1)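 Sandwich-cultured human hepatocytes exposed at concentrations up to 50 μM; induction of CYP1A2, 2B6 and 3A4 assessed.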

Cytochrome P450 3A4 [17] = target: T2, Cytochrome P450 3A4; experiment: Induction of CYP3A4 in human hepatocytes up to 50 uM; type: ADME, cell-based, Hepatocyte; summary of the method: as §1
[18] = Stability in mouse plasma assessed as parent compound remaining after 6 hrs; type: ADME, cell-free; settings: read-out: Stabilty
Summary of the method: (§2)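 Compound incubated in plasma for 6 hours, then percentage of parent compound remaining determined.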

[19] = Stability in Beagle dog plasma assessed as parent compound remaining after 6 hrs; type: ADME, cell-free, Canis lupus familiaris; settings: read-out: Stabilty; summary of the method: as §2
[20] = Drug metabolism in human liver microsomes assessed as oxidation at pyrazole moiety; type: ADME, Microsome
[21] = Drug metabolism in human liver microsomes assessed as N-demethylation; type: ADME, Microsome
[22] = Toxicity in Sprague-Dawley rat assessed as change in body weight measured up to 13 weeks; settings: in vivo, 2184 h
Summary of the method: (§3)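 GLP toxicity studies lasting up to 13 weeks, run in Sprague-Dawley rats and cynomolgus monkeys.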

[23] = Toxicity in Sprague-Dawley rat assessed as effect on food consumption measured up to 13 weeks; settings: in vivo, 2184 h; summary of the method: as §3
[24] = Toxicity in Sprague-Dawley rat assessed as change in ECG measured up to 13 weeks; settings: in vivo, 2184 h; summary of the method: as §3
[25] = Toxicity in Sprague-Dawley rat assessed as effect on organ weight measured up to 13 weeks; settings: in vivo, 2184 h; summary of the method: as §3
[26] = Toxicity in Sprague-Dawley rat assessed as effect on gross pathology measured up to 13 weeks; settings: in vivo, 2184 h; summary of the method: as §3
[27] = Toxicity in Sprague-Dawley rat assessed as histopathological changes measured up to 13 weeks; settings: in vivo, 2184 h; summary of the method: as §3
[28] = Toxicity in cynomolgus monkey assessed as effect on clinical sign measured up to 13 weeks; set-up: species or system Macaca fascicularis; settings: in vivo, 2184 h; summary of the method: as §3
[29] = Toxicity in cynomolgus monkey assessed as change in ECG measured up to 13 weeks; set-up: species or system Macaca fascicularis; settings: in vivo, 2184 h; summary of the method: as §3
[30] = Toxicity in cynomolgus monkey assessed as effect on clinical pathology measured up to 13 weeks; set-up: species or system Macaca fascicularis; settings: in vivo, 2184 h; summary of the method: as §3
[31] = Toxicity in cynomolgus monkey assessed as effect on organ weight measured up to 13 weeks; set-up: species or system Macaca fascicularis; settings: in vivo, 2184 h; summary of the method: as §3
[32] = Toxicity in cynomolgus monkey measured up to 13 weeks; set-up: species or system Macaca fascicularis; settings: in vivo; summary of the method: as §3
[33] = AUC (infinity) in cynomolgus monkey at 100 mg/kg; type: ADME, organism-based, Macaca fascicularis; set-up: time infinity, dose 100 mg/kg; settings: in vivo
Summary of the method: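 Sprague-Dawley rats and cynomolgus monkeys given compound daily in GLP toxicity studies lasting up to 13 weeks; daily AUCinf taken at the no-observed-adverse-effect dose level of each species.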

[34] = Toxicity in Sprague-Dawley rat assessed as effect on CNS administered as single dose; settings: in vivo
Summary of the method: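 Single-dose CNS and respiratory safety studies in rats.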

[35] = Genotoxicity in Sprague-Dawley rat assessed as clastogenic activity by micronucleus assay; type: toxicity
Summary of the method: (§4)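 In vivo micronucleus test in Sprague-Dawley rats; bone marrow scored for micronuclei, clastogenic activity and disruption of the mitotic apparatus.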

[36] = Genotoxicity in Sprague-Dawley rat assessed as disruption of mitotic apparatus in bone marrow by micronucleus assay; type: toxicity; summary of the method: as §4
[37] = Genotoxicity in Sprague-Dawley rat assessed as micronuclei formation by micronucleus assay; type: toxicity; summary of the method: as §4
[38] = Tmax in human at 10 to 120 mg administered orally using tablet form of sample; type: ADME; settings: in vivo, po, dose 10-120 mg
Summary of the method: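 Single ascending oral tablet doses from 10 mg up to 120 mg given to healthy volunteers; plasma concentration followed over time after dosing.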

Which results are given for `Cc1cc(-c2ccnc(Nc3cnn(C)c3)n2)ccc1CNC(=O)N1CC(OC(C)C)C1`?
ED50 [1]: 4.4 mg/kg; fraction unbound at 2 µM [2]: 0.059; bioavailability [3]: 48%; clearance [4]: 0.18 L/h/kg; CL [5]: 6%; Cmax [6]: 0.652 µg/mL; bioavailability [7]: 26%; half-life [8]: 2.1 h; bioavailability [9]: 32%; Vd [10]: 0.7 L/kg; CL [11]: 26%; IC50 (Cytochrome P450 1A2 [12]): > 25 µM; IC50 (Cytochrome P450 2C9): > 25 µM; IC50 (Cytochrome P450 2C19): > 25 µM; Ki (Cytochrome P450 3A4 [13]): 50 µM; IC50 [14]: > 50 µM; solubility [15]: > 0.1 mg/mL; Activity (Cytochrome P450 1A2 [16]): Not Active; Activity (Cytochrome P450 3A4 [17]): Not Active; remaining at 6 h [18]: > 95%; remaining at 6 h [19]: > 95%; Drug metabolism [20]: Metabolite_Detected; Drug metabolism [21]: Metabolite_Detected; Activity [22]: Non-Toxic; Activity [23]: Non-Toxic; Activity [24]: Non-Toxic; Activity [25]: Non-Toxic; Activity [26]: Non-Toxic; Activity [27]: Non-Toxic; Activity [28]: Non-Toxic; Activity [29]: Non-Toxic; Activity [30]: Non-Toxic; Activity [31]: Non-Toxic; NOAEL at 2184 h [32]: 100 mg/kg/day; AUC(0-inf) [33]: 129 µg·h/mL; Activity [34]: Non-Toxic; Activity [35]: Non-Toxic; Activity [36]: Non-Toxic; Activity [37]: Non-Toxic; Tmax [38]: 0.9 h
